Measured values taken from ChEMBL document CHEMBL5674890, “Selective inhibition of CBP/p300 HAT by A-485 results in suppression of lipogenesis and hepatic gluconeogenesis” (Cell Death Dis, 2020).
Active and inactive are the calls of the source. The calls are words filed in the database; no cut-off is given here.

Columns and labels:
Mus musculus [1] = test: Anti-obesity activity in C57BL/6 mouse supplemented with normal chow diet assessed as decrease in total fat mass at 20 mg/kg/day, ip administered for 1 week measured by EchoMRI live analysis; assay type: functional; parameters: scale not given: the % may be the effect or the level left; details: time 1 weeks
Procedure, shortened: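 Normal-chow male C57BL/6 mice, 8 weeks old, ip 20 mg·kg−1·day−1 daily for 7 days. Total lean and fat mass measured in live animals by EchoMRI. Mean ± SEM, n = 5–9.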

Mus musculus [2] = test: Anti-obesity activity in 16 hrs fasted C57BL/6 mouse supplemented with normal chow diet assessed as decrease in fasting blood glucose at 20 mg/kg/day, ip administered for 1 week; assay type: functional, organism-based; details: time 1.0 weeks
Procedure, shortened: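 8-week-old male C57BL/6 mice on normal chow, ip 20 mg·kg−1·day−1 for 7 days. Blood glucose measured randomly fed or after 6 h or 16 h fasting, as the line states. Mean ± SEM, n = 5–9.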

Mus musculus [3] = test: Anti-obesity activity in C57BL/6 mouse supplemented with high fat diet assessed as decrease in body weight at 20 mg/kg/day, ip administered for 1 week; assay type: functional, organism-based; details: time 1.0 weeks
Procedure, shortened: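 Male C57BL/6 mice fed high-fat diet for 14 weeks from 5 weeks of age, then ip 20 mg·kg−1·day−1 for 7 days. Body weight, EchoMRI lean/fat mass, and random or 16 h-fasted blood glucose recorded, as the line states.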

Mus musculus [4] = test: Anti-obesity activity in C57BL/6 mouse supplemented with high fat diet assessed as decrease in hepatic G6Pc mRNA expression level at 20 mg/kg/day, ip administered for 1 week measured by RT-qPCR assay; assay type: functional, organism-based; details: time 1.0 weeks
Procedure, shortened: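 Hepatic G6Pc mRNA in male C57BL/6 mice fed HFD for 14 weeks, then ip 20 mg·kg−1·day−1 for 7 days. Liver RNA extracted with Trizol; SYBR Green RT-qPCR.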

Mus musculus [5] = test: Inhibition of lipogenesis in C57BL/6 mouse supplemented with normal chow diet assessed as decrease in SREBP-1c mRNA expression at 20 mg/kg/day, ip administered for 1 week measured by RT-qPCR assay; assay type: functional, organism-based; details: time 1.0 weeks
Procedure, shortened: (§1)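 Eight-week-old male C57BL/6 mice on normal chow were given 20 mg·kg−1·day−1 ip daily for 7 days or vehicle. Epididymal WAT was collected. Lipogenic, adipogenic and fatty-acid-oxidation transcripts were quantified by Trizol extraction and SYBR Green RT-qPCR. FAS, ACC, PPARγ and C/EBPα protein were assessed by western blot. n = 5–9; mean ± SEM.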

Mus musculus [6] = test: Inhibition of lipogenesis in C57BL/6 mouse supplemented with normal chow diet assessed as decrease in FAS protein expression at 20 mg/kg/day, ip administered for 1 week measured by western blot analysis; assay type: functional, organism-based; details: time 1.0 weeks; procedure, shortened: as §1
Mus musculus [7] = test: Inhibition of lipogenesis in C57BL/6 mouse supplemented with normal chow diet assessed as effect on CPT1alpha mRNA expression at 20 mg/kg/day, ip administered for 1 week measured by RT-qPCR assay; assay type: functional, organism-based; details: time 1.0 weeks; procedure, shortened: as §1
Mus musculus [8] = test: Inhibition of lipogenesis in C57BL/6 mouse supplemented with normal chow diet assessed as decrease in C/EBPalpha protein expression at 20 mg/kg/day, ip administered for 1 week measured measured by western blot analysis; assay type: functional, organism-based; details: time 1.0 weeks; procedure, shortened: as §1
Adipocyte [9] = test: Inhibition of lipogenesis in mouse adipocytes isolated stromal vascular cells assessed as decrease in SCD1 mRNA expression measured after 24 hrs by RT-qPCR assay; assay type: functional, cell-based
Procedure, shortened: (§2)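 Stromal vascular cells from inguinal WAT of C57BL/6 mice, grown in DMEM/F12 + 10% FBS at 37 °C, 10% CO2. At confluence, induced 48 h with 5 μg/ml insulin, 1 μM dexamethasone, 0.5 mM isobutylmethylxanthine, then 6 days in 5 μg/ml insulin; fully differentiated day 8. Mature adipocytes exposed to inhibitor 24 h. Total RNA by Trizol, SYBR Green RT-qPCR; protein by western blot.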

Adipocyte [10] = test: Inhibition of lipogenesis in mouse adipocytes isolated stromal vascular cells assessed as decrease in SREBP-1c mRNA expression measured after 24 hrs by RT-qPCR assay; assay type: functional, cell-based; procedure, shortened: as §2
Adipocyte [11] = test: Inhibition of lipogenesis in mouse adipocytes isolated stromal vascular cells assessed as decrease in PPARgamma mRNA expression measured after 24 hrs by RT-qPCR assay; assay type: functional, cell-based; procedure, shortened: as §2
Mus musculus [12] = test: Inhibition of hepatic lipogenesis in C57BL/6 mouse supplemented with normal chow diet assessed as decrease in ChREBP protein expression at 20 mg/kg/day, ip administered for 1 week measured by western blot analysis; assay type: functional, organism-based; details: time 1.0 weeks
Procedure, shortened: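 Normal-chow male C57BL/6 mice, 8 weeks old, were injected ip at 20 mg·kg−1·day−1 daily for 7 days or given vehicle. Liver tissue was homogenized in lysis buffer, and FAS and ChREBP protein were assessed by western blot. n = 5–9.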

Mus musculus [13] = test: Inhibition of hepatic lipogenesis in C57BL/6 mouse supplemented with normal chow diet assessed as effect on MCAD mRNA expression at 20 mg/kg/day, ip administered for 1 week measured by RT-qPCR assay; assay type: functional, organism-based; details: time 1.0 weeks
Procedure, shortened: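 Normal-chow male C57BL/6 mice, 8 weeks old, were injected ip at 20 mg·kg−1·day−1 daily for 7 days or given vehicle. Liver RNA was extracted with Trizol, and fatty-acid-oxidation gene transcripts were quantified by SYBR Green RT-qPCR. n = 5–9; mean ± SEM.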

Hepatocyte [14] = test: Inhibition of lipogenesis in mouse primary hepatocytes assessed as increase in CPT1alpha mRNA expression at 3 uM in presence of 100 nM insulin and 5 to 25 mM glucose measured after 18 hrs by RT-qPCR assay; assay type: functional, cell-based
Procedure, shortened: (§3)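 Primary hepatocytes isolated from C57BL/6 mice by two-step perfusion. Cells incubated 18 h with 3 μM inhibitor, with 0 or 100 nM insulin and 5 or 25 mM glucose. Transcripts quantified by SYBR Green RT-qPCR after Trizol RNA extraction; proteins by western blot of lysates. Mean ± SEM.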

Hepatocyte [15] = test: Inhibition of lipogenesis in mouse primary hepatocytes assessed as increase in MCAD mRNA expression at 3 uM in presence of 100 nM insulin and 5 to 25 mM glucose measured after 18 hrs by RT-qPCR assay; assay type: functional, cell-based; procedure, shortened: as §3
Hepatocyte [16] = test: Inhibition of glucogenesis in mouse primary hepatocytes stimulated with 100 uM 8-Br-cAMP assessed as effect on pTORC2 protein expression at 3 uM measured after 1 hr by western blot analysis; assay type: functional, cell-based
Procedure, shortened: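 Primary hepatocytes from C57BL/6 mice, isolated by two-step perfusion, were co-treated with 3 μM A-485 and 100 μM 8-Br-cAMP for 1 h. Phospho-CREB, phospho-AMPK and phospho-TORC2 were detected by western blot of cell lysates. Three independent experiments; mean ± SEM.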

Mus musculus [17] = organism: Mus musculus; test: Inhibition of glucogenesis in mouse assessed as decrease in occupancy of G6Pc promoter with FOXO1 in liver measured by ChIP-qPCR analysis; assay type: functional, organism-based
Procedure, shortened: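 Livers from mice dosed ip at 20 mg·kg−1·day−1 for 7 days. Tissue crosslinked in 1% formaldehyde, lysed, sonicated to 200–1000 bp chromatin, immunoprecipitated with anti-FOXO1 or IgG. G6Pc promoter quantified by qPCR.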

[18] = target: CREB-binding protein/Histone acetyltransferase p300 (Homo sapiens) (UniProt Q09472+Q92793); test: Inhibition of CBP/p300 in mouse primary hepatocytes stimulated with 100 uM 8-Br-cAMP assessed as decrease in FOXO1 abundance in nucleus at 3 uM; assay type: cell-based; details: Primary hepatocyte
Sequence of CREB-binding protein/Histone acetyltransferase p300 (Homo sapiens) (Q09472 whole entry, looked up): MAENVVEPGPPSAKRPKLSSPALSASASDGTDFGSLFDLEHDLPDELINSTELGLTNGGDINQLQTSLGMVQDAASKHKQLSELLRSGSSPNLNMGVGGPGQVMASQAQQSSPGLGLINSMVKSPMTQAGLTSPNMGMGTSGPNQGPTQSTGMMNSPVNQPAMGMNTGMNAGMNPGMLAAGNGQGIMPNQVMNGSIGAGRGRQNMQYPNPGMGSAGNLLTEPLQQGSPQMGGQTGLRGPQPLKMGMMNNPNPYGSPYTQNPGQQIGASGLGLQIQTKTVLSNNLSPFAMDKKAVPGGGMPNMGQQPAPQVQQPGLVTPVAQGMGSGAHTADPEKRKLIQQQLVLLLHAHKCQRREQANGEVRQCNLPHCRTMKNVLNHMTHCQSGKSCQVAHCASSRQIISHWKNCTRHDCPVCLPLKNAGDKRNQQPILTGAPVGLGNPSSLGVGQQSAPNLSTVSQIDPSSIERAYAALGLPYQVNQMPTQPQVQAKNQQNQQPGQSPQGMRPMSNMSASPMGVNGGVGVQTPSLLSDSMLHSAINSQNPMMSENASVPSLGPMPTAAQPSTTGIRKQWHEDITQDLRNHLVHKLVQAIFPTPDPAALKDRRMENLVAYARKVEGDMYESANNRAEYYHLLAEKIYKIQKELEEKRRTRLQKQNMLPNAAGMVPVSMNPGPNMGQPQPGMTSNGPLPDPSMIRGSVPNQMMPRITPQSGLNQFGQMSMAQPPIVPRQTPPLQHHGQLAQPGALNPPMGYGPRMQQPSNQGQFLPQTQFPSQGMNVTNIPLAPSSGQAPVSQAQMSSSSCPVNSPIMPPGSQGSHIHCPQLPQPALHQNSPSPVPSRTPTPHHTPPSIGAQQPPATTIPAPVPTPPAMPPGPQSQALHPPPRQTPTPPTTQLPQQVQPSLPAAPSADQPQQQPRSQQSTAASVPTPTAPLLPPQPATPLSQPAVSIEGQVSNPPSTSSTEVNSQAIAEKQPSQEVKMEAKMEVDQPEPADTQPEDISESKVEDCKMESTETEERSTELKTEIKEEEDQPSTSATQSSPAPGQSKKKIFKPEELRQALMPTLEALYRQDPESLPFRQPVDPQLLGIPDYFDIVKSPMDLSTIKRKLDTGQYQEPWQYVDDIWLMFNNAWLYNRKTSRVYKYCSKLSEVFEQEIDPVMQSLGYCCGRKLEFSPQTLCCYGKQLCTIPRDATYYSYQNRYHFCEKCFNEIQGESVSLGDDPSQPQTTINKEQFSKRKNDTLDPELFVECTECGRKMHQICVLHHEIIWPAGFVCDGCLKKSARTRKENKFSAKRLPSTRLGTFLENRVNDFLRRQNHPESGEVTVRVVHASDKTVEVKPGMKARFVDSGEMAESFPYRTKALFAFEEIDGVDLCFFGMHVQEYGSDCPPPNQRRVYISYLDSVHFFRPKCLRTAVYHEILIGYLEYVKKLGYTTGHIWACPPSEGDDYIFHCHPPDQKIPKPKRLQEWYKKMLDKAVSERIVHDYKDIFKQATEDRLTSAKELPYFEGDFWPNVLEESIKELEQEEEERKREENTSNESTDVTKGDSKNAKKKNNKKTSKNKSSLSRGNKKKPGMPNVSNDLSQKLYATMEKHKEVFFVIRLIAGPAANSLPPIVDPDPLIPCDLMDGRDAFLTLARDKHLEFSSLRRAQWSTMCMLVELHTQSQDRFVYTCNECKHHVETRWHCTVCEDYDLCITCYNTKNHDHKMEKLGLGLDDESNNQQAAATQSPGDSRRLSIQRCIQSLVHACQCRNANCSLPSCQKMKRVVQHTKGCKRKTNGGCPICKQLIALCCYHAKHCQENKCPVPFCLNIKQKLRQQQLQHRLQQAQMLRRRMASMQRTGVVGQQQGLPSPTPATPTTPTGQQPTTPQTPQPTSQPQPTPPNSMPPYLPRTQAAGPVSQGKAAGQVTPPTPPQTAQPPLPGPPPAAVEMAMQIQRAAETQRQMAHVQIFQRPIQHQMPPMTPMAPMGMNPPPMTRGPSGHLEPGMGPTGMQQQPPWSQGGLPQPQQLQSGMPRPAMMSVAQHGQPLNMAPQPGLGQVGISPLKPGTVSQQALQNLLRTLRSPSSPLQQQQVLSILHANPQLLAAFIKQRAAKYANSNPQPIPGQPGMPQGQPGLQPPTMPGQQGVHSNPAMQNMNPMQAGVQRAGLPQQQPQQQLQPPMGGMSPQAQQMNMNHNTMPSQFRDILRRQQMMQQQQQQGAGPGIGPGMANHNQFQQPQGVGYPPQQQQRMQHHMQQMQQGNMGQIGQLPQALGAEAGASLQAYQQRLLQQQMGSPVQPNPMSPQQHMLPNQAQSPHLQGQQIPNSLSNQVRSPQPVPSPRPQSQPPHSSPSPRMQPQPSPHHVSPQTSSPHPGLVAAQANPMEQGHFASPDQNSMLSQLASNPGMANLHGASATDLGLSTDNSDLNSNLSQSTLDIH
Sequence of CREB-binding protein/Histone acetyltransferase p300 (Homo sapiens) (Q92793 whole entry, looked up): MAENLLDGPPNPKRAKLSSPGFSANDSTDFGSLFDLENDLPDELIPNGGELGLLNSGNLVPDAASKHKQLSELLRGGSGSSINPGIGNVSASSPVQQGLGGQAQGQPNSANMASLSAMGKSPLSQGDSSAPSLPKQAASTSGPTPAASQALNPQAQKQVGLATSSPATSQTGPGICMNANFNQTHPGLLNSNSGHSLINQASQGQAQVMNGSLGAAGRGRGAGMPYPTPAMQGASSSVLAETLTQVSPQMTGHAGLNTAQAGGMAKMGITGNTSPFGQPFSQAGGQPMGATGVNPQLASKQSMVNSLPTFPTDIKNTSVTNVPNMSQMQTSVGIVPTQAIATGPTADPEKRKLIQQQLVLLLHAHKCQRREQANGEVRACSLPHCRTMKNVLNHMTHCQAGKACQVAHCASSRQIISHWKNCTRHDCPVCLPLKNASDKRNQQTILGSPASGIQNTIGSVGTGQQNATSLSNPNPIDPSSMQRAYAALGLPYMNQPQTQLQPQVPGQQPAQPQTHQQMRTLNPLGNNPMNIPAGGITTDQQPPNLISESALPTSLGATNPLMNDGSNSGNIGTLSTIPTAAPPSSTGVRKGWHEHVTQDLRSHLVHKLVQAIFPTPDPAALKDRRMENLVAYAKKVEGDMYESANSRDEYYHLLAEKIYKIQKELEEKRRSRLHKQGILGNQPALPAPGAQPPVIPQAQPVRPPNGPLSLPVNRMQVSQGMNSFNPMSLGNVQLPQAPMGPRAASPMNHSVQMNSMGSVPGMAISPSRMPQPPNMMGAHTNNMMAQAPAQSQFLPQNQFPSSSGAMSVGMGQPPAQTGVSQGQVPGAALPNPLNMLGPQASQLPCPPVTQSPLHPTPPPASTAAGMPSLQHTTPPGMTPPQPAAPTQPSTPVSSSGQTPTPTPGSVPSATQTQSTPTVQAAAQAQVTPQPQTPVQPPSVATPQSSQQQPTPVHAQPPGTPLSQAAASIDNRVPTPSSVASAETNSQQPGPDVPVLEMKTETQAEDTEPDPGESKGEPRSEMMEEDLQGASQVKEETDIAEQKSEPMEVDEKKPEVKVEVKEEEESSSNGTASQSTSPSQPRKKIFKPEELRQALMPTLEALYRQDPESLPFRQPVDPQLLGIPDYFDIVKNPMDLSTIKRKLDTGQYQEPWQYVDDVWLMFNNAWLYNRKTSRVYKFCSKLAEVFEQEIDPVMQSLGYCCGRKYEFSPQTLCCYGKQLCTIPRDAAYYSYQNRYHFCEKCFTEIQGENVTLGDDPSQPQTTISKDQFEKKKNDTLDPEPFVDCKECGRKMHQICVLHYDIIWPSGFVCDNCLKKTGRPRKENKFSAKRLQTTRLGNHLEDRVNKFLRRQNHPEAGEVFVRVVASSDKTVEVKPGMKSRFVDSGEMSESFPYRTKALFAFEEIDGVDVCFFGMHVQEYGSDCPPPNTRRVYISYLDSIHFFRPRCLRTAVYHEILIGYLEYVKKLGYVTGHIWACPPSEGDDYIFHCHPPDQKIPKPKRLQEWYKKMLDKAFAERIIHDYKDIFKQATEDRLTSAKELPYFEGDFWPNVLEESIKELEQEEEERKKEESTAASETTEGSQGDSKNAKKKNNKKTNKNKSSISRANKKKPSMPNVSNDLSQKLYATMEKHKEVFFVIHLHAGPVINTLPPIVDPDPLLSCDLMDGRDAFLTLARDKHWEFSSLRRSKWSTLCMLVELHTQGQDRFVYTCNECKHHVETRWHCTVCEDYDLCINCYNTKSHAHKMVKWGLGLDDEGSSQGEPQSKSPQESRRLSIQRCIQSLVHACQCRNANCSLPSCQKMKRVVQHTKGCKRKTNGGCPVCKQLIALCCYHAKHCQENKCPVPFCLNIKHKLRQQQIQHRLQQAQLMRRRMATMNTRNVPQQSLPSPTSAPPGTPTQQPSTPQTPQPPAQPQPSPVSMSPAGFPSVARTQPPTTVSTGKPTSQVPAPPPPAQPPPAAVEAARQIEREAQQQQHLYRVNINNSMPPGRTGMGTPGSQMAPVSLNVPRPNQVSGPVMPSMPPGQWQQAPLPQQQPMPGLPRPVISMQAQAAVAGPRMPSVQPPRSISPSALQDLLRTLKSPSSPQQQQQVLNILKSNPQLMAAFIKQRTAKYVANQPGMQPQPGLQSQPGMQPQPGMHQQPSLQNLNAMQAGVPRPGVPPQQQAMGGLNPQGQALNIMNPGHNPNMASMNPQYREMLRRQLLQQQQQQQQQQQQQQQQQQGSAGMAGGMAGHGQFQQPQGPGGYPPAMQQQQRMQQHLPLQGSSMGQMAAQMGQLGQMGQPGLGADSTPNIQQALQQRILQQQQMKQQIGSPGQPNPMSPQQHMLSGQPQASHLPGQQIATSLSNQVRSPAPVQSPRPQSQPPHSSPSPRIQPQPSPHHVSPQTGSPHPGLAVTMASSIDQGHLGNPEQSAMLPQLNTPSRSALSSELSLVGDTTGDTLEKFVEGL
Procedure, shortened: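 Primary mouse hepatocytes treated with 3 μM compound and 100 μM 8-Br-cAMP. Nuclear and cytoplasmic fractions separated with a commercial kit; FOXO1 detected by western blot.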

inhibition [18]: Active
SMILES: CNC(=O)Nc1ccc2c(c1)CCS21OC(=O)N(CC(=O)N(Cc2ccc(F)cc2)[C@@H](C)C(F)(F)F)C1=O (stereo partly drawn)
Activity (Mus musculus [1]): ~14%
Activity (Mus musculus [2]): Active
Activity (Mus musculus [3]): Active
Activity (Mus musculus [4]): Active
inhibition (Mus musculus [5]): Active
inhibition (Mus musculus [6]): Active
inhibition (Mus musculus [7]): inactive
inhibition (Mus musculus [8]): Active
inhibition (Adipocyte [9]): Active
inhibition (Adipocyte [10]): Active
inhibition (Adipocyte [11]): Active
inhibition (Mus musculus [12]): Active
inhibition (Mus musculus [13]): inactive
inhibition (Hepatocyte [14]): Active
inhibition (Hepatocyte [15]): Active
inhibition (Hepatocyte [16]): inactive
inhibition (Mus musculus [17]): Active
